Laboratory results reported in PMC10582055 (Saudi Pharmaceutical Journal : SPJ, 2023).
Each block holds one compound with its values, some of them ahead of it.

How the values were obtained:
Format in all cases: in vivo, Wistar rats
[1] = system: CYP3A2; assay: Hepatic and intestinal CYP3A2 protein expression
Summary of the method: (§1)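 Wistar rats (n = 6/group), fasted overnight and dosed by intragastric gavage: saline for 7 days; saline for 6 days, then the drug at 25 mg/kg p.o. on day 7; the drug on day 7 given 2 h after test compound at 40 mg/kg; or test compound at 40 mg/kg for 7 days. Liver and intestine protein (BCA) was run on 10% SDS-PAGE and blotted to PVDF. Primary antibodies with β-actin overnight at 4 °C, secondary 2 h, chemiluminescence, densitometry. Mean ± SD, one-way ANOVA.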

[2] = system: BCRP/ABCG2; assay: Hepatic and intestinal BCRP/ABCG2 protein expression
Summary of the method: as §1

[3] = Pharmacokinetics of oral DAS in rats with or without SA pretreatment; conditions: for k el: Kel; for MRT inf: MRT 0-inf_obs
[4] = system: Pgp/MDR1; assay: Hepatic and intestinal Pgp/MDR1 protein expression
Summary of the method: as §1

[5] = Wistar, rat, plasma, po, 25 mg/kg, rats, DAS 25 mg/kg p.o. after SA 40 mg/kg p.o. pretreatment for seven days, Mean ± SD
[6] = Wistar, rat, plasma, po, 25 mg/kg, rats, DAS 25 mg/kg p.o. single dose, alone, Mean ± SD
[7] = decrease, SA 40 mg/kg + DAS 25 mg/kg vs DAS alone, rats
[8] = increase, SA 40 mg/kg + DAS 25 mg/kg vs DAS alone, rats
[9] = rats, DAS 25 mg/kg p.o. after SA 40 mg/kg p.o. pretreatment for seven days, Mean ± SD
[10] = rats, DAS 25 mg/kg p.o. single dose, alone, Mean ± SD
[11] = intestine, SA 40 mg/kg alone vs normal rats
[12] = liver, SA 40 mg/kg alone vs normal rats
[13] = intestine, SA-pretreated rats + DAS vs DAS alone
[14] = liver, SA-pretreated rats + DAS vs DAS alone

increase of intestinal CYP3A2 protein expression ([1]; intestine, DAS administered rats (25 mg/kg p.o.) vs normal rats): 92.97%
increase of hepatic CYP3A2 protein expression ([1]; liver, DAS administered rats (25 mg/kg p.o.) vs normal rats): 92.03%
half-life ([3]; Wistar, rat, plasma, po, 25 mg/kg): 5.59 ± 0.2 h
AUC(0-t) [3, 5]: 2210 ± 96.3 ng·h/mL
AUC(0-t) [3, 6]: 1720 ± 70.6 ng·h/mL
Cmax [3, 5]: 419 ± 18.8 ng/mL
Cmax [3, 6]: 259 ± 9.71 ng/mL
k el [3, 5]: 3.33e-05 s⁻¹
k el [3, 6]: 4.44e-05 s⁻¹
MRT inf [3, 5]: 8.2 ± 0.25 h
MRT inf [3, 6]: 7.31 ± 0.17 h
% Change in Cl [3, 7]: 26.97%
% Change in Kel [3, 7]: 22.33%
% Change in Vd [3, 7]: 5.96%
% Change in AUC 0-t [3, 8]: 28.98%
% Change in AUMC 0-∞ [3, 8]: 53.63%
% Change in Cmax [3, 8]: 62.02%
% Change in MRT 0-inf_obs [3, 8]: 12.08%
% Change in T1/2 [3, 8]: 28.82%
% Change in Tmax [3, 8]: 100%
AUMC 0-∞ [3, 9]: 23569.00 ± 1418.58 ng/mL*h^2
Cl [3, 9]: 0.009 ± 0.00 (mg/kg)/(ng/mL)/h
Tmax [3, 9]: 2.00 ± 0.00 h
Vd [3, 9]: 0.070 ± 0.004 (mg/kg)/(ng/mL)
AUMC 0-∞ [3, 10]: 15341.83 ± 607.98 ng/mL*h^2
Cl [3, 10]: 0.012 ± 0.001 (mg/kg)/(ng/mL)/h
T1/2 [3, 10]: 4.34 ± 0.11 h
Vd [3, 10]: 0.075 ± 0.003 (mg/kg)/(ng/mL)
SMILES: Cc1nc(Nc2ncc(C(=O)Nc3c(C)cccc3Cl)s2)cc(N2CCN(CCO)CC2)n1 [DAS, Dasatinib]
induction of intestinal BCPR/ABCG2 protein expression ([2]; intestine, DAS per-oral administration vs normal rats): 73.55%
induction of hepatic BCPR/ABCG2 protein expression ([2]; liver, DAS per-oral administration vs normal rats): 75.09%
induction of intestinal Pgp/MDR1 protein expression ([4]; intestine, DAS administration vs normal rats): 76.42%
induction of hepatic Pgp/MDR1 protein expression ([4]; liver, DAS administration vs normal rats): 72.30%

inhibition of intestinal CYP3A2 protein expression [1, 11]: 89.47%
inhibition of hepatic CYP3A2 protein expression [1, 12]: 88.91%
inhibition of hepatic CYP3A2 protein expression ([1]; liver, SA 40 mg/kg pretreatment for seven days + DAS vs DAS administered rats): 57.11%
inhibition of intestinal BCPR/ABCG2 protein [2, 13]: 50.48%
inhibition of hepatic BCPR/ABCG2 protein [2, 14]: 51.44%
SMILES: COc1cc(/C=C/C(=O)O)cc(OC)c1O [SA, Sinapic acid]
inhibition of intestinal Pgp/MDR1 protein expression [4, 11]: 76.93%
inhibition of intestinal Pgp/MDR1 protein expression [4, 13]: 47.43%
inhibition of hepatic Pgp/MDR1 protein expression [4, 12]: 84.93%
inhibition of hepatic Pgp/MDR1 protein expression [4, 14]: 44.06%
